# Target: T1, Hydroxycarboxylic acid receptor 3 (Homo sapiens, UniProt P49019)
# Test: Activity at GPR109b in CHO cells assessed as inhibition of forskolin-induced cAMP generation upto 100 uM
# Type: functional, cell-based
# Parameters: scale not given: the % may be the effect or the level left
# How it was run: (§1)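 Whole-cell adenylyl cyclase FlashPlate cAMP assay on a stable receptor clone (positive clones picked by anti-HA immunostaining). Each well held 50 000 cells, stimulated with 5 µM forskolin. Normalisation: forskolin-stimulated cAMP set at 100%, cAMP from cells without forskolin at 200%. Potency reported as EC50 with number of determinations (n).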
# T1 sequence (P49019 whole entry): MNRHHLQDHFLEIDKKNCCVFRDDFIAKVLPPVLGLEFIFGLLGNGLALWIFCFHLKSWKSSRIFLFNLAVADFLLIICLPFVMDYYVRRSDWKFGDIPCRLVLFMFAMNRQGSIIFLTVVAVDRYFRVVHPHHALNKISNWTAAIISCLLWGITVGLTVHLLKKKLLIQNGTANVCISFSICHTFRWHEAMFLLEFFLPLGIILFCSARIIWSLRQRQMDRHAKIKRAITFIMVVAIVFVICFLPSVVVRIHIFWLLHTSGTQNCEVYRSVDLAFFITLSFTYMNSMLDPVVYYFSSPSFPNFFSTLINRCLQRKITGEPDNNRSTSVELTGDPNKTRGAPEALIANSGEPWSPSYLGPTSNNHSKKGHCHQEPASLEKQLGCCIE
row,Activity [%],Compound
1,< 50,CC1(c2cccnc2)OC(C(=O)O)=CC1=O (stereo not given)
2,< 50,O=C(O)C1=CC(=O)C2(CCc3ccccc32)O1 (stereo not given)
3,< 50,CC1(c2cc(Cl)ccc2Cl)OC(C(=O)O)=CC1=O (stereo not given)
4,< 50,COc1cccc(C2(C)OC(C(=O)O)=CC2=O)c1 (stereo not given)
5,< 50,O=C(O)c1cccnc1
6,< 50,Cc1cnc(C(=O)O)c[n+]1[O-]
7,< 50,"CC1(c2ccccc2)OC(C(=O)O)=CC1=O (single isomer, unassigned; (-))"
8,< 50,CC1(c2ccco2)OC(C(=O)O)=CC1=O (stereo not given)
9,< 50,CC1(c2ccncc2)OC(C(=O)O)=CC1=O (stereo not given)
10,< 50,Cc1cccc(C2(C)OC(C(=O)O)=CC2=O)c1 (stereo not given)

# Species: Homo sapiens
# Test: Selectivity for GPR109a over GPR109b
# Type: functional
# How it was run: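 Whole-cell cAMP (adenylyl cyclase activation) FlashPlate assay on stable clones expressing GPR109a or GPR109b; clones picked by anti-HA immunostaining. Each clone was optimized separately, using 50 000 cells per well and 5 µM forskolin stimulation. Forskolin-stimulated cAMP was set as 100% and unstimulated cAMP as 200%. Agonist EC50 was measured at each receptor.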
row,Compound,Selectivity ratio
1,CC1(c2ccccc2)OC(C(=O)O)=CC1=O (stereo in doubt; 5a),3

# Target: T1, Hydroxycarboxylic acid receptor 3
# Test: Activity at GPR109b in CHO cells assessed as inhibition of forskolin-induced cAMP generation
# Type: functional, cell-based
# How it was run: as §1
row,EC50,Compound
1,5.1 µM (agonist),CC1(c2cccc(I)c2)OC(C(=O)O)=CC1=O (stereo not given)
2,1.7 µM (agonist),CC1(c2csc(Cl)c2)OC(C(=O)O)=CC1=O (stereo in doubt; 5ah)
3,1.5 µM (agonist),CC1(c2csc(Br)c2)OC(C(=O)O)=CC1=O (stereo in doubt; 5ai)
4,36 µM (agonist),CC1(c2c(F)cccc2F)OC(C(=O)O)=CC1=O (stereo not given)
5,12.6 µM (agonist),CC1(c2cccc(C(F)(F)F)c2)OC(C(=O)O)=CC1=O (stereo not given)
6,0.27 µM (agonist),Cc1ccc(C2(C)OC(C(=O)O)=CC2=O)s1 (stereo not given)
7,9.9 µM (agonist),CC1(c2ccc(F)cc2)OC(C(=O)O)=CC1=O (stereo not given)
8,22 µM (agonist),CC1(c2cccc(Cl)c2)OC(C(=O)O)=CC1=O (stereo not given)
9,1.8 µM (agonist),Cc1csc(C2(C)OC(C(=O)O)=CC2=O)c1 (stereo not given)
10,14 µM (agonist),"CC1(c2cccc(Br)c2)OC(C(=O)O)=CC1=O (single isomer, unassigned; (+))"
11,5 µM (agonist),Cc1cc(C2(C)OC(C(=O)O)=CC2=O)cs1 (stereo in doubt; (-)-5aj)
12,19 µM (agonist),CC1(c2ccc(F)c(F)c2)OC(C(=O)O)=CC1=O (stereo not given)
13,4.2 µM (agonist),CC1(c2ccsc2)OC(C(=O)O)=CC1=O (stereo not given)
14,4.2 µM (agonist),CC1(c2ccccc2)OC(C(=O)O)=CC1=O (stereo in doubt; 5a) [ACIFRAN]
15,33 µM (agonist),CC1(c2cc(F)cc(F)c2)OC(C(=O)O)=CC1=O (stereo not given)
16,0.18 µM (agonist),"Cc1cc(C2(C)OC(C(=O)O)=CC2=O)cs1 (single isomer, unassigned; (+))"
17,4.9 µM (agonist),CC1(c2cccc(Br)c2)OC(C(=O)O)=CC1=O (stereo in doubt; 5u)
18,0.69 µM (agonist),"CC1(c2csc(Cl)c2)OC(C(=O)O)=CC1=O (single isomer, unassigned; (+))"
19,24 µM (agonist),CC1(c2ccc(F)cc2F)OC(C(=O)O)=CC1=O (stereo not given)
20,10.4 µM (agonist),Cc1sc(C2(C)OC(C(=O)O)=CC2=O)cc1Br (stereo not given)
21,0.37 µM (agonist),CC1(c2csc(Br)c2)OC(C(=O)O)=CC1=O (stereo in doubt; (+)-5ai)
22,6.2 µM (agonist),CCc1cccc(C2(C)OC(C(=O)O)=CC2=O)c1 (stereo not given)
23,5.1 µM (agonist),CC1(C2=CCCC2)OC(C(=O)O)=CC1=O (stereo not given)
24,4.1 µM (agonist),CC1(c2cc(Br)cs2)OC(C(=O)O)=CC1=O (stereo not given)
25,0.18 µM (agonist),Cc1cc(C2(C)OC(C(=O)O)=CC2=O)cs1 (stereo in doubt; 5aj)
26,3.7 µM (agonist),CC1(c2ccc(Cl)s2)OC(C(=O)O)=CC1=O (stereo not given)
27,16 µM (agonist),CC1(c2csc(Cl)c2)OC(C(=O)O)=CC1=O (stereo in doubt; (-)-5ah)
28,3 µM (agonist),CC1(c2ccccc2)OC(C(=O)O)=CC1=O (stereo in doubt; (+)-5a) [ACIFRAN]
29,4.8 µM (agonist),CCC1(c2ccccc2)OC(C(=O)O)=CC1=O (stereo not given)

# Source: ChEMBL document CHEMBL1142997 (J Med Chem, 2007)
